# Measured values as given in PubChem BioAssay.
# Values without a mark were called inactive. Results filed as inconclusive are left out. Active and inactive are the calls of the source.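 How the source made its calls, unless noted: active means RAM network inhibition above 8.4% in each of two replicates, 3 SD over the compound average; inconclusive means above 8.4% inhibition in only one replicate; inactive means 8.4% inhibition or less in each replicate.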
# Columns and labels:
# [1] = S. cerevisiae growth inhibition in permissive medium (OD615), pilot counter-assay for S. cerevisiae lifespan shortening project, permissive growth control (AID 705;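 active means growth inhibition above 25% in both replicates, a cutoff set 3 SD above the mean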); conditions: OD615, 24 h, at 10 µM, hits give high values
# Outline: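 Material: engineered DeaD yeast; compound dosing: one dose 10 µM, DMSO 0.25% final; measure: yeast growth inhibition indicated by reduced 24 h OD615; detection: OD615 turbidity read; incubation: cells pre-grown 4 h, then 24 h compound exposure, 30 °C humidified; medium: permissive synthetic complete medium with raffinose and galactose carbon sources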
# [2] = S. cerevisiae growth inhibition in restrictive medium, OD615, pilot screen, restrictive growth control, yeast lifespan reduction project (AID 706;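 active means growth inhibition above a set limit, 3 SD over mean compound inhibition, in both replicates, cut at about 43% in these data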;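 further: modified DeaD lifespan yeast strain shifted to restrictive glucose medium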); conditions: OD615, 48 h, at 10 µM, hits give high values
# Outline: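 material = engineered S. cerevisiae DeaD strain | medium = glucose-based CSMM-D restrictive medium | times = 4 h pre-incubation, 48 h exposure at 30 °C | technique = OD615 absorbance reading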
# [3] = doxorubicin toxicity protection in MRP-1 cells – H69AR cells, CellTiter-Glo, duplicate, MRP-1 activator project, pilot screen (AID 807;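 active means viability increase at or above a cutoff of the median across tested compounds plus 3 SD, cut at about 8.5% in these data, passing the limit was not always enough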;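 further: compound pretreatment 18-22 h then 72 h combined with doxorubicin; 0% = doxorubicin alone and 100% = vehicle without doxorubicin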); conditions: H69AR viability with doxorubicin, CellTiter-Glo luminescence; at 10 µM; hits give high values
# [4] = viability of PTEN-null HCT116 cells – cell-based, HCT116 clonal line, CellTiter-Glo, pilot screen (AID 824;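 active means viability at or below 27.92% in each of two runs, the all-compound median minus 4 SD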;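 further: 0% = 20 µM Hyamine control and 100% = vehicle cell control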); conditions: HCT116 PTEN-deleted viability, 60 h, at 10 µM, hits give low values
# [5] = RAM pathway blockade in budding yeast – dse1pr::URA3 reporter, 5-FOA selection, pilot screen (AID 869;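 active means inhibition over a set limit, the all-compound mean plus 3 SD, in both replicate runs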;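 further: 0% = DMSO wells with no growth and 100% = 10 µM 1-NA-PP1 with full growth; RAM network block rescues cells from 5-FOA so hits raise OD615 growth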); conditions: S. cerevisiae dse1pr::URA3 5-FOA growth, OD615, 2 d; at 10 µM; hits give high values; strain carries analog-sensitive mutant Cbk1 kinase
# [6] = RAM signaling pathway blockade in yeast – S. cerevisiae, Pdr1DBD-CYC8 efflux-inhibited sensitized strain, primary screen (AID 1298);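 further: 0% = DMSO untreated cells without growth and 100% = 10 µM 1-NA-PP1 full growth; higher means more yeast growth rescued from 5-FOA killing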; conditions: S. cerevisiae cbk1-as DSE1-URA3 strain, 5-FOA growth OD615, 2 d; at 50 µM; hits give high values
SMILES,growth inhibition [1] [%],growth inhibition [2] [%],viability increase [3] [%],viability [4],inhibition [5] [%],RAM network inhibition [6] [%]
COCCNC(=O)c1ccc2c(=O)n(CCOC)c(=O)[nH]c2c1,-8.7,-15.7,-3.33,91.3%,0.805,0.78
Cc1cccc(-n2c(=O)[nH]c3c(C(N)=O)nc(-c4ccccc4Cl)nc32)c1,-7.62,-0.18,-7.67,11.7% (active),3.09,3.41
O=C(Cc1ccc(Cl)cc1)Nc1ccccc1CO,0.105,-1.33,0.18,101%,0.45,5.48
Cc1c(-c2ccco2)[n+](=O)c2c(n1[O-])CCCCC2,-4.97,-4.29,-1.32,105%,1.32,8.4
O=C(c1ccsc1)N1CCN(C(=O)c2cccs2)CC1,-9.91,2.31,1.13,107%,2.04,0.97
O=c1cc(NCc2ccco2)c2ccccc2o1,-2.07,-3.13,-4.38,96.7%,1.84,1.33
COc1ccccc1-n1c(SCC(=O)Nc2nnc(C)s2)nc2c(c1=O)SCC2,-5.29,3.71,-3.7,80.6%,0.81,3.59
CCN(Cc1ccccc1)S(=O)(=O)c1ccc(C(=O)Nc2nnc(C3CC3)o2)cc1,-5.06,-18.6,-4.27,22.8% (active),2.35,5.05
CCn1nc(C(=O)NC2=NCCS2)c2ccccc2c1=O,9.05,-1.14,-2.76,104%,1.19,3.32
COc1ccc(OC)c(S(=O)(=O)N2CCCCC2C(=O)N2CCN(c3ccccn3)CC2)c1 (stereo not given),1.82,-0.22,-4.71,91.8%,1.77,7.83
CN(CC1CCCO1)S(=O)(=O)c1ccc(C(=O)Nc2nc3cc4c(cc3s2)OCO4)cc1 (stereo not given),-9.44,-15.3,-4.33,35.8%,2.66,4.04
CCOC(=O)N1CCC(NC(=O)C(CC(C)C)NC(=O)C2CCCCC2)CC1 (stereo not given),-6.28,-1.08,-2.08,100%,2.41,1.8
Cc1nc2nc(SCC(=O)N3CCOCC3)nn2c(C)c1Cc1ccccc1,-0.01,1.59,-3.4,95.5%,1.7,0.77
Cc1ccc(Cl)cc1N(CC(=O)N1CCCCCC1)S(C)(=O)=O,-9.3,10.7,-3.63,93.4%,0.635,1.37
Cc1c(C(=O)NCc2ccc3c(c2)OCO3)oc2ccc(S(=O)(=O)N3CCCC3)cc12,-2.78,-4.95,-0.63,66.1%,1.78,4.67
O=C(NC1(C(F)(F)F)Oc2ccccc2O1)N1CCCC1,-3.63,-7.95,-6.12,81.3%,0.56,1.58
COc1ccc(C2C(C(=O)c3cccs3)=C(O)C(=O)N2c2nncs2)cc1 (stereo not given),-15.5,-14.4,-1.95,102%,0.41,2.46
CC(Oc1ccc(Cl)cc1Cl)C(=O)NCc1ccncc1 (stereo not given),-10.3,-7.06,-4.17,89.1%,1.26,1.89
CC(=O)NCCOC(=O)Nc1ccncc1,4.58,-5.27,-0.91,99.1%,1.32,3.18
O=C(CN1CCN(c2ccccn2)CC1)N(c1ccccc1)c1ccc2ccccc2c1,-6.17,-0.835,-1.57,69.9%,2.88,5.32

SMILES,growth inhibition [1] [%],growth inhibition [2] [%],viability increase [3] [%],viability [4],inhibition [5] [%],RAM network inhibition [6] [%]
Nc1ccc(O)c(-c2nc3ccccc3s2)c1,2.32,5.73,-7.28,32.6%,2.77,1.92
CC(NC(=O)c1ccccc1O)c1ccccc1 (stereo not given),0.015,-2.42,0.41,94.1%,0.1,0
CCCCNc1ncnc2c1cnn2-c1ccccc1,-4.09,-11.2,-6.48,32.4%,1.83,-0.15
c1ccc(-n2nnnc2-n2ccnc2)cc1,3.38,1.55,-0.62,109%,0.76,0.92
CCCn1c(C(C)NC(=O)c2ccccc2)nc2ccccc21 (stereo not given),-8.46,-6.87,-2.18,97.6%,2.92,5.38
CCOC(=O)N1CCN(C(=O)CS(=O)(=O)c2cn(Cc3ccccc3C)c3ccccc23)CC1,-9.04,-6,-2.26,94%,2.09,8.81
COC(=O)c1c(NC(=O)Cc2cccs2)sc(C)c1C,2.9,6.72,-4.9,87%,1.54,9.13
COc1cc2[nH]c(=O)n(CCCC(=O)N3CC=C(c4ccccc4)CC3)c(=O)c2cc1OC,-11.3,-6.67,-4.59,80.5%,0.355,1.8
Cc1ccc(C(C)NC(=O)c2ccco2)cc1C (stereo not given),-7.97,-4.3,-3.06,98.8%,0.75,-1.23
COc1ccccc1C(=O)C(O)c1ccccc1OC (stereo not given),-8.34,0.335,0.03,94.4%,0.755,5.17
O=S(=O)(NCCc1csc(-c2cccnc2)n1)c1ccc2c(c1)OCCO2,-5.61,8.38,-0.72,95.5%,1.71,-0.63
CCc1cc(=O)oc2cc(OCC(=O)OC)c(Cl)cc12,-4.85,1.34,-2.39,101%,0.695,4.51
CCNc1nc(Oc2ccc(C(=O)OCC)cc2)nc(SC)n1,-5.11,1.57,-1.58,78.9%,2.05,2.82
CCOC(=O)N1CCN(S(=O)(=O)c2cc(Br)cc3c2N(C(=O)C2CC2)CC3)CC1,-3.63,7.68,-1.65,99.5%,0.715,5.87
COc1cc(C(C)=O)ccc1OC(=O)C(C)N1C(=O)c2ccccc2C1=O (stereo not given),-17.5,-5.68,-2.73,93.9%,1.02,3.8
COc1cc(C(=O)N2CCN(c3cccc(C)c3C)CC2)cc(OC)c1OC,0.72,9.77,-5.32,20.1% (active),-0.125,10.1
Cc1ccc(NC(=O)CC2SC3=NCCN3C2=O)cc1 (stereo not given),3.71,10.6,3.08,96.1%,1.66,1.49
Cc1cc(S(=O)(=O)N2CCN(Cc3ccc4c(c3)OCO4)CC2)cc(C)c1N1CCCC1=O,-10.6,-19.3,-3.13,53.6%,-0.21,0.73
CCC(=O)Nc1sc2c(c1C#N)CC(C)(C)NC2(C)C,-7.39,-4.29,0.09,100%,1.89,0.46
CS(=O)(=O)N(CC(=O)N1CCCCCC1)c1cccc(Br)c1,-9.19,-11.5,-2.75,94.5%,1.21,1.44
